Reference: ChEMBL document CHEMBL1141456, “Ca2+ channel alpha2-delta ligands for the treatment of neuropathic pain” (J Med Chem, 2007)

Legend:
[1] = Displacement of [3H]gabapentin from alpha2-delta calcium channel in pig brain; design: species or system Sus scrofa
Method in brief: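 Competition binding of [3H]gabapentin to partially purified pig forebrain membranes. IC50, in nM, is the concentration giving half-maximal inhibition of specific [3H]gabapentin binding.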

[2] = Dissociation constant, pKa of the compound; assay type: physicochemical

| Compound | IC50 [1] [nM] | pKa [2] |
| --- | --- | --- |
| CC(C)CC(CN)c1nnn[nH]1 (stereo not given) | 170 | 3.74 |
| NCC1(Cc2nnn[nH]2)CCCCC1 | 100 |  |
| NCC1(CC(=O)O)CCCCC1 [GABAPENTIN] | 87 | 4.1 |
| Cn1nnnc1CC1(CN)CCCCC1 | > 10000 |  |
| NCC1(Cc2n[nH]c(=O)o2)CCCCC1 | > 10000 | 7.18 |
| NCC1(Cc2noc(=O)[nH]2)CCCCC1 |  | 5.24 |
| NCC1(Cc2nnn[nH]2)CCCCCC1 | 100 |  |
